We go through 2 molecules from ChEMBL document CHEMBL4706709, “Withanolides from dietary tomatillo suppress HT1080 cancer cell growth by targeting mutant IDH1” (Bioorg Med Chem, 2021).

Test [1] addresses T1, Isocitrate dehydrogenase [NADP] cytoplasmic (Homo sapiens, UniProt O75874, R132H). The test can be described thus: Binding affinity to C-terminal His6-tagged IDH1 R132H mutant (unknown origin) expressed in Escherichia coli BL21 (DE) measured after 20 mins by Red-NHS fluorescence dye-based microscale thermophoresis analysis. The gist of the method: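 IDH1 R132H fluorescently labelled (RED kit) and used at 20 nM in 20 mM HEPES pH 7.5 with 0.05% Tween-20. Mixed 1:1 with a ligand dilution series, 20 min at room temperature. Loaded in standard capillaries, 10 min at 25 °C. Thermophoresis read at 20% laser and 100% LED power, Kd fitted from the curve.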
In general terms: MST reads how a fluorescent partner responds to local heating, with and without ligand.

For test [2], the target named is T1, Isocitrate dehydrogenase [NADP] cytoplasmic. Kind of test: Inhibition of C-terminal His6-tagged IDH1 R132H mutant (unknown origin) expressed in Escherichia coli BL21 (DE) using alpha-ketoglutarate as substrate preincubated for 10 mins followed by substrate addition and measured at 1 min interval for 20 mins in presence of NADPH. In a few lines:
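His-tagged IDH1 R132H at 2 μM in 50 mM HEPES pH 7.5 with 4 mM MgCl2 and 100 μM NADPH. Compound preincubated with enzyme 10 min, then reaction started with 2 mM α-KG. NADPH consumption read at 340 nm every 1 min for 20 min. IC50 from mean of three independent assays.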

Test [3] has as its target Isocitrate dehydrogenase [NADP] cytoplasmic (Homo sapiens, UniProt O75874). The test can be described thus: Inhibition of wild-type IDH1 (unknown origin) in presence of sodium(D)-isocitrate and NADP+. The gist of the method: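 Wild-type IDH1 purified at 43 nM in 50 mM HEPES pH 7.5 with 50 μM sodium D-isocitrate, 4 mM MgCl2 and 1 mM NADP+. NADPH production monitored at 340 nm. IC50 from mean of three independent assays.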

Test [4] concerns Isocitrate dehydrogenase [NADP] cytoplasmic (Homo sapiens), O75874 [R132H]. The test can be described thus: Inhibition of IDH1 […] assessed as reduction in R-2-HG concentration measured after 48 hrs by LC-MS/MS analysis. In kind it is cell-based. The following applies: dose 0.94-30 µM. The gist of the method: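 HT1080 cells treated 48 h with 0.94–30 μM compound or DMSO. Medium diluted in methanol and centrifuged. R-2-HG in the supernatant quantified by LC-MS/MS (ESI, MRM) on a C18 column, gradient of methanol against 10 mM ammonium acetate pH 7.4. Peak area normalised to internal standard, IC50 from the dose–response curve.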
Sequence of Isocitrate dehydrogenase [NADP] cytoplasmic (Homo sapiens), O75874 [R132H] (O75874 whole entry R132H): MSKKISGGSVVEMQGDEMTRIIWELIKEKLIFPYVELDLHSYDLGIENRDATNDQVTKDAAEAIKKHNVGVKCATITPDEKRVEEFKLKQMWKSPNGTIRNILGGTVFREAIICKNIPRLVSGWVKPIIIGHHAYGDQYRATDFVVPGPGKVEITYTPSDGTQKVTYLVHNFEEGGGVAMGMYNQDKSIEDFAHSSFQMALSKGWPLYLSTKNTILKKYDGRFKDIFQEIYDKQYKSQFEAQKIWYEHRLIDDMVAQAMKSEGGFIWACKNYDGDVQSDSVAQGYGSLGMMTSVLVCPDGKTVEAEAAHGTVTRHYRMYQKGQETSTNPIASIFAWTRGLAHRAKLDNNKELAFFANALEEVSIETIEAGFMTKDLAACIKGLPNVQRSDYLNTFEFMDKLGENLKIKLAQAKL

Test [5] has the same test system. Kind of test: Inhibition of IDH1 […] assessed as increase in p53 expression at 3.25 to 6.5 uM measured after 48 hrs by DAPI staining based immunofluorescence microscopic analysis. The test is classed as cell-based. The following applies: dose 3.25-6.5 µM. The gist of the method: (§1)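 HT1080 cells on slides exposed 48 h to 3.25 or 6.5 μM compound. Fixed in 4% paraformaldehyde 15 min, permeabilised with 0.1% Triton X-100 for 5 min at 4 °C, blocked 2 h in 5% BSA. Primary antibody (H3K9me3, HIF-1α or p53, 1:100) overnight at 4 °C. Fluorescent secondary (1:500) 1 h in the dark, DAPI counterstain, imaged.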

The test system is the same in test [6]. The test can be described thus: Inhibition of IDH1 […] assessed as down regulation of H3K9me3 expression at 6.5 uM measured after 48 hrs by DAPI staining based immunofluorescence microscopic analysis. In kind it is cell-based. The gist of the method:
as §1

Test [7] relates to HT-1080. Kind of test: Antiproliferative activity against human HT-1080 cells transfected with shIDH1 R132C assessed as reduction in cell proliferation at 1.25 to 10 uM measured after 48 hrs by CCK8 assay. In kind it is functional, cell-based. As to conditions: dose 1.25-10 µM. In a few lines:
(§2)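 HT1080 cells (IDH1 R132C) in high-glucose DMEM with 10% FBS, 37 °C, 5% CO2. Adherent cells exposed to compound in fresh medium for 48 h, DMSO kept below 0.5%. Viability by CCK8, absorbance at 450 nm. Three repeats.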
(In general: Tetrazolium assays rely on reduction of a dye to a coloured formazan, in cell work by metabolically active cells.)

The test system of test [8] is HT-1080. The test can be described thus: Induction of apoptosis in human HT-1080 cells assessed as late apoptotic cells at 6.5 uM measured after 48 hrs by Annexin V-FITC/propidium iodide staining based flow cytometry (reference value: 3.2%). The test is classed as functional. On the technique in general: Flow cytometry measures light scatter and fluorescence of single cells or particles in a stream.

Test [9] concerns HT-1080. The test can be described thus: Induction of apoptosis in human HT-1080 cells assessed as viable cells at 6.5 uM measured after 48 hrs by Annexin V-FITC/propidium iodide staining based flow cytometry (reference value: 66.6%). As to conditions: read-out: Activity. The test is classed as functional.
Test [10] concerns Isocitrate dehydrogenase [NADP] cytoplasmic (Homo sapiens), O75874 [R132H]. Kind of test: Inhibition of IDH1 […] assessed as down regulation of H3K9me3 expression at 3.25 to 6.5 uM measured after 48 hrs by Western blot analysis. In kind it is cell-based. As to conditions: dose 3.25-6.5 µM. In a few lines: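 HT1080 cells in 6-well plates treated 48 h. Lysed in RIPA, protein measured by BCA. Run on 12% SDS-PAGE, blotted to PVDF, blocked in 5% milk 1 h. Probed with H3K9me3 primary antibody, β-actin also available, then HRP secondary.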

Test [11] has as its system HT-1080. Kind of test: Induction of apoptosis in human HT-1080 cells assessed as nuclear fragmentation at 3.25 to 6.5 uM measured after 48 hrs by Hoechst 33258 and DAPI staining based fluorescence microscopic analysis. The following applies: dose 3.25-6.5 µM. In kind it is functional, cell-based. The gist of the method: (§3)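 HT1080 cells exposed 48 h to 3.25 or 6.5 μM compound. Blocked 2 h, then stained 30 min with Hoechst 33258. Nuclear morphology viewed by fluorescence microscopy (×200).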

The test system of test [12] is HT-1080. The test can be described thus: Induction of apoptosis in human HT-1080 cells assessed as early apoptotic cells at 6.5 uM measured after 48 hrs by Annexin V-FITC/propidium iodide staining based flow cytometry (reference value: 0%). The test is classed as functional.
In test [13] the test system is HT-1080. The test can be described thus: Antiproliferative activity against human HT-1080 cells assessed as reduction in cell proliferation measured after 48 hrs by CCK8 assay. As to conditions: HT-1080, 48 h. The test is classed as functional, cell-based. In a few lines:
as §2

In test [14] the test system is HT-1080. Kind of test: Induction of apoptosis in human HT-1080 cells assessed as necrotic cells at 6.5 uM measured after 48 hrs by Annexin V-FITC/propidium iodide staining based flow cytometry (reference value: 30.2%). In kind it is functional.
In test [15] the test system is HT-1080. The test can be described thus: Induction of apoptosis in human HT-1080 cells assessed as appearance of densely stained nucleus at 3.25 to 6.5 uM measured after 48 hrs by Hoechst 33258 and DAPI staining based fluorescence microscopic analysis. The test is classed as functional, cell-based. The following applies: dose 3.25-6.5 µM. In a few lines: as §3
Test [16] has as its system Isocitrate dehydrogenase [NADP] cytoplasmic (Homo sapiens), O75874 [R132H]. The test can be described thus: Inhibition of IDH1 […] assessed as reduction in HIF-1alpha accumulation at 3.25 to 6.5 uM measured after 48 hrs by DAPI staining based immunofluorescence microscopic analysis. The test is classed as cell-based. As to conditions: dose 3.25-6.5 µM. In a few lines:
as §1

The subject of test [17] is HT-1080. Kind of test: Antiproliferative activity against human HT-1080 cells assessed as reduction in number of EdU-positive cells measured after 24 hrs by EdU and DAPI staining based fluorescence microscopic analysis. In kind it is functional, cell-based. As to conditions: dose 3.25-6.5 µM. In a few lines:
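Log-phase HT1080 cells treated 24 h with 3.25 or 6.5 μM compound or DMSO. Then 50 μM EdU in serum-free DMEM for 2 h. Fixed in 4% paraformaldehyde, quenched with glycine, permeabilised with 0.5% Triton X-100. Apollo dye reaction for 30 min, DAPI nuclear counterstain, fluorescence microscopy. Three repeats.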

Active and inactive are the calls of the source. The calls are words filed in the database; no cut-off is given here.

A word on the Kd: it is the free concentration of one partner at which half of the binding sites on the other are occupied at equilibrium, for simple one-to-one binding. A higher Kd goes with lower affinity. What is called IC50 is the point on the concentration scale where inhibition reaches its midpoint.

T1 sequence (O75874 2-414 R132H limits assumed): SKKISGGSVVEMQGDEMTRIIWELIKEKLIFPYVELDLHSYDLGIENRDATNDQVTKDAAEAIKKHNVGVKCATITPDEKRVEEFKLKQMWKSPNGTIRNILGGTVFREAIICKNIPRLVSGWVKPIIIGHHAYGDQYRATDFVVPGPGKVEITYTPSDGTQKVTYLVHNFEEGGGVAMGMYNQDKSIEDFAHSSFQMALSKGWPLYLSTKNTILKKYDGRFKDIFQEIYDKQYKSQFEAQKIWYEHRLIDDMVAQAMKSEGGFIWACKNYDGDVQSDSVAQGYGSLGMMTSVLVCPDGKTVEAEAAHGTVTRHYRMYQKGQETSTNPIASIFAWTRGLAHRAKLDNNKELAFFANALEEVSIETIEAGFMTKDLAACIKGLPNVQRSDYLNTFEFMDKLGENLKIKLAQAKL
Sequence of Isocitrate dehydrogenase [NADP] cytoplasmic (Homo sapiens, UniProt O75874) (O75874 whole entry): as the sequence (O75874 whole entry R132H) above, with H132R counted along it

With `C[C@]12C(=O)C=CCC1=CC[C@@H]1[C@@H]2CC[C@]2(O)C(=O)O[C@@]3(C)[C@H]4C[C@]5(C)[C@@H](CO[C@@]16O[C@@]32[C@H]5C6=O)C(=O)O4` [PHYSALIN B], the dissociation constant (Kd) in test [1] stood at 45.3 µM. In addition, the values for the IC50 in [2] and in test [3] were 1260 nM and over 200 µM, respectively.

Consider `C[C@@]12C[C@H]3OC(=O)[C@@H]1CO[C@]14O[C@@]5([C@H]2C1=O)[C@@]3(C)OC(=O)[C@@]5(O)CC[C@H]1[C@H]4C[C@H]2O[C@]23CC=CC(=O)[C@]13C`, for which, in test [4], the inhibition entry is “Dose-dependent effect”. The inhibition result in [5], in [6], in [10] and in test [16] was “Active” each time. Also, the outcome in the test with HT-1080 [7], in the test on HT-1080 [11] and with HT-1080 [15] was Active. In test [1], this molecule came in with a Kd of 15.3 µM. Further, the Activity in the test with HT-1080 [8] was 23.9%; in the test with HT-1080 [12], 55%; with HT-1080 [14], 1.1%; with HT-1080 [17] it was “Dose-dependent effect”. Moreover, the viability at 6.5 µM in the test on HT-1080 [9] came out at 19.9%. Besides, the values for the IC50 (in test [2]; in the test on HT-1080 [13]; in test [3]) were 630 nM, 2410 nM and over 200 µM, respectively.
